Results on one molecule are retold here after ChEMBL document CHEMBL4049390, “Combination of amino acid/dipeptide with ligustrazine-betulinic acid as antitumor agents” (Eur J Med Chem, 2017).

Molecules are shown by their SMILES. Active and inactive are the calls of the source. The rule behind the calls is not given here.

Experiment [1] deals with HepG2. Description: Antiproliferative activity against human HepG2 cells after 72 hrs by MTT assay. Format: functional, cell-based. To be noted: HepG2, 72 h. Put shortly:
(§1)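 MTT assay. Log-phase cells were seeded at 3×10^3 cells/well and left overnight, then exposed to serial dilutions of compound (DMSO solutions) for 72 h in RPMI 1640 with 10% heat-inactivated FBS at 37 °C, 5% CO2. MTT (5 mg/mL, 20 µL) was added for 4 h at 37 °C and the formazan dissolved in DMSO. A490 was read. % inhibition = (1 − sample OD/control OD)×100; IC50 is the 50% growth-inhibition concentration. Triplicates, n = 3 independent experiments.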

Experiment [2] deals with HepG2. As to the kind of experiment: Induction of apoptosis in human HepG2 cells assessed as late apoptotic cells at 2 uM after 72 hrs by Annexin-V-FITC/propidium iodide staining based flow cytometry (reference value: 2.6%). Format: functional.
Experiment [3] relates to BGC-823. Description: Antiproliferative activity against human BGC823 cells after 72 hrs by MTT assay. To be noted: BGC-823, 72 h. Format: functional, cell-based. The essentials:
as §1

The subject of another experiment is HeLa. As to the kind of experiment: Potency index, ratio of cisplatin IC50 to compound IC50 for human HeLa cells. It is filed as functional. Put shortly:
(§2)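 Ratios were calculated from MTT IC50 values (72 h exposure, A490 read-out, n = 3). Potency index = cisplatin IC50 / compound IC50. Therapeutic index = MDCK IC50 / tumour-line IC50.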

In experiment [4] the test system is BGC-823. Description: Potency index, ratio of cisplatin IC50 to compound IC50 for human BGC823 cells. Format: functional. Put shortly: as §2
Experiment [5] has as its system HepG2. As to the kind of experiment: Induction of apoptosis in human HepG2 cells assessed as disruption of mitochondrial membrane potential by measuring mean fluorescence intensity at 4 uM after 72 hrs by Rh123 staining based flow cytometry (reference value: 26410). It is filed as functional.
Experiment [6] relates to HepG2. As to the kind of experiment: Induction of apoptosis in human HepG2 cells assessed as disruption of mitochondrial membrane potential by measuring mean fluorescence intensity at 2 uM after 72 hrs by Rh123 staining based flow cytometry (reference value: 26410). Format: functional. (A flow cytometer gives signals particle by particle.)
The test system of experiment [7] is HepG2. As to the kind of experiment: Induction of apoptosis in human HepG2 cells assessed as chromatin margination at 1.5 uM after 72 hrs by Giemsa staining based fluorescent microscopic method. Format: functional, cell-based. The essentials: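 HepG2 cells were seeded at 4×10^3 cells/well in 6-well plates overnight, then treated at 1.5, 3 or 6 µM for 72 h. Cells were washed in PBS, fixed in cold methanol, stained with 6% Giemsa for 5 min, rinsed with water and dried. Morphology was examined microscopically at 200×, with apoptotic cells marked in representative fields.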

The test system of experiment [8] is HepG2. Description: Induction of apoptosis in human HepG2 cells assessed as viable cells at 3 uM after 72 hrs by Annexin-V-FITC/propidium iodide staining based flow cytometry (reference value: 93.2%). Format: functional. To be noted: HepG2, 72 h, read-out: Activity.
For experiment [9], the system named is HepG2. Description: Induction of apoptosis in human HepG2 cells after 72 hrs by Annexin-V-FITC/propidium iodide staining based flow cytometry. It is filed as functional, cell-based.
In experiment [10] the test system is HepG2. As to the kind of experiment: Induction of apoptosis in human HepG2 cells assessed as increase in intracellular calcium level by measuring mean fluorescence intensity after 72 hrs by Fluo-3AM dye based flow cytometry. It is filed as functional, cell-based. The essentials: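 Intracellular Ca2+: HepG2 cells (1×10^5/well, 6-well) were grown 24 h, then treated at 2, 3 or 4 µM for 72 h. Cells were harvested, washed in cold PBS and resuspended in HBSS with 10 µM Fluo-3AM for 30 min at 37 °C in the dark. Flow cytometry used 488 nm excitation; the read-out is mean fluorescence intensity.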
Background: Calcium flux is commonly read through the fluorescence of an indicator in the cells.

For the molecule `C=C(C)[C@@H]1CC[C@]2(C(=O)OCc3nc(C)c(C)nc3C)CC[C@]3(C)[C@H](CC[C@@H]4[C@@]5(C)CC[C@H](OC(=O)[C@H](C)NC(=O)CNC)C(C)(C)[C@@H]5CC[C@]43C)[C@@H]12`, the IC50 with HepG2 [1] worked out at 3090 nM; with BGC-823 [3] it was 1790 nM. Further, the Activity with HepG2 [2] was 4.8%; in the experiment with HepG2 [9], “Dose-dependent effect”; with HepG2 [10], “Dose-dependent effect”. The “Ratio IC50” value in the experiment on HeLa and with BGC-823 [4] was 2 in each case. For the same molecule, the values for the Flu intensity with HepG2 [5] and in the experiment on HepG2 [6] were 2147 and 6416, respectively. Further, the outcome with HepG2 [7] was Active. Also, the viability at 3 µM in the experiment on HepG2 [8] was 81%.

The term IC50 denotes the midpoint of a concentration-inhibition curve. Read a low IC50 as greater potency in that assay.
